Screens as filed in PubChem BioAssay.
Only some compounds are listed: those with a hit (about 2.4% of all), similar ones and a draw of the others.
SR-BI DiI-HDL act = activators of SR-BI mediated DiI-HDL uptake, primary screen, ldlA[mSR-BI] CHO cells, DiI fluorescence; AID 504775, 2011; 320,000 tested, 0.096% active; activation, % at 12.5 µM; 3 h; 100 = double the neutral-control signal;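 active = mean replicate activation of at least 60% and every replicate at or above 60%; inconclusive = mean or all-replicate condition met, but not both; inactive = mean below 60% and not all replicates reaching 60%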;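 note: 0% = median plate neutral-control signal and 100% = twice that signal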
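System: CHO ldlA[mSR-BI] cells / Medium: HEPES-buffered (25 mM, pH 7.4) F12 plus 0.5% BSA / Probe or stimulus: labelled HDL, 10 µg/mL / Doses: single compound concentration, delivered by pin transfer / Schedule: 3 h, 37 °C / Measured by: DiI fluorescence, bottom read / Measure: cell-associated DiI fluorescence as measure of HDL uptake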
m5-HT2A agonist = mouse Htr2a agonists via beta-arrestin recruitment, primary screen, cell-based, luminescence; CHO-K1 mHTR2A beta-arrestin complementation; percent of 30 µM serotonin response; activation, % at 7.6 µM; 360,000 tested, 0.66% active; 5-hydroxytryptamine receptor 2A (Mus musculus), P35363; AID 624169, 2012;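 active = activation above a run cutoff, the mean activation of all tested compounds plus 3 SD, cut at about 14% in these data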;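 note: 0% = plate median of compound wells and 100% = 30 µM serotonin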
beta cell repl = inducers of MIN6 beta-cell proliferation, primary screen, ATP luminescence, uHTS; MIN6 cells proliferation, ATPlite luminescence, 48 h; cells starved in 0.2% serum; 100% = growth in 10% serum; proliferation, % at 10 µM; 330,000 tested, 0.29% active;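 active = compounds whose signal lies at least 3.5 SD above the mean of all wells on their plate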;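 note: 0% = DMSO-treated cells in low-serum medium and 100% = 10% serum control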
SR-BI HDL uptake = inhibitors of SR-BI mediated HDL lipid uptake, primary screen, ldlA[mSR-BI] cells, fluorescence, single point; Scavenger receptor class B member 1 (Mus musculus), Q61009; 320,000 tested, 0.96% active; AID 488896, 2010; inhibition, % at 12.5 µM; ldlA[mSR-BI] CHO cells, DiI-HDL uptake fluorescence, 3 h;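 active = mean replicate inhibition of at least 70% and a set share of replicates each scoring 70 or more; inconclusive = meets just one of the two criteria; inactive = fails both criteria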;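 note: 0% = median of neutral control wells and 100% = median of positive control wells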
Target sequence (Q61009 whole entry, looked up): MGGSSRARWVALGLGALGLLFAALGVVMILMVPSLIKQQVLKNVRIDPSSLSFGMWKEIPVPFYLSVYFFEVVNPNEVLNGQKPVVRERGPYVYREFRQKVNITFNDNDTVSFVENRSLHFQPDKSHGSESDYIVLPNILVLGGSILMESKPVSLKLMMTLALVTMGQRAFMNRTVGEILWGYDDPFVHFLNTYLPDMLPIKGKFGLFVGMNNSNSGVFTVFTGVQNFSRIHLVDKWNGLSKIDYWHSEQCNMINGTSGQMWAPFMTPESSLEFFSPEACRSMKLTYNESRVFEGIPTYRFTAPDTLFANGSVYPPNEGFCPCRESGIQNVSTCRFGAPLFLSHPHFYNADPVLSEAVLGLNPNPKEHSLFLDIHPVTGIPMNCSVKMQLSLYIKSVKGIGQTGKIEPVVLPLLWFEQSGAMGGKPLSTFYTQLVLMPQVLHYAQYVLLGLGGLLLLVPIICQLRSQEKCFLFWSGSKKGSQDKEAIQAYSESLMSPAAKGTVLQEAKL
Calb FLC = C. albicans growth inhibition with fluconazole, primary screen, CaCi-2 strain, Alamar Blue fluorescence. AID 1979, 2009. C. albicans CaCi-2 + fluconazole, 48 h. growth inhibition, % (no concentration beside the values). 300,000 tested, 0.57% active;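 active = growth inhibition above about 58% in most replicates, limit read from the data, passing the limit was not always enough; inconclusive = exactly half the replicates above a set limit; inactive = most replicates below a set limit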;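 note: all wells also contain fluconazole at 8 µg/ml as a sub-toxic cotreatment; 0% = median of DMSO wells and 100% = median of geldanamycin control wells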
Ins promoter up = insulin promoter activators in MIN6 cells, imaging, high-content screening, mouse beta cells; MIN6 insulin promoter-GFP reporter; hits give high values; z-score at 5 µM; 190,000 tested, 0.3% active; AID 1625, 2009;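 active = z-score above 3 at 5 µM with at least 500 cells counted in the well; inconclusive = wells under 500 cells, flagged as cytotoxic or low count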
OPRM1 ag = OPRM1 agonists via beta-arrestin recruitment, confirmation, counter-screen for mouse HTR2A agonist project, cell-based, luminescence, single concentration. shares compounds with m5-HT2A agonist. U2OS OPRM1 beta-arrestin PathHunter; DMSO 0%, DAMGO 9.3 µM 100%. activation, % at 9.3 µM. 2,300 tested, 5.3% active;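 active = mean activation above the mean of DMSO-only wells plus 3 SD, cut at about 0.5% in these data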
m5-HT2A ag conf = mouse HTR2A agonists, beta-arrestin recruitment, confirmation, cell-based, luminescence, CHO-K1 PathHunter, triplicate; activation, % at 7.6 µM; DMSO 0%, 30 µM serotonin 100%; AID 624381, 2012; shares compounds with m5-HT2A agonist; 2,300 tested, 19% active;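 active = mean activation across triplicates above the hit threshold derived in the original primary screen, cut at about 15% in these data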
The depositor's hits bear a star; ? = inconclusive; . = no result given.

SMILES | SR-BI DiI-HDL act | m5-HT2A agonist | beta cell repl | SR-BI HDL uptake | Calb FLC | Ins promoter up | OPRM1 ag | m5-HT2A ag conf
CCCCC(=O)N(C)c1c(C)nc2ccc(C(=O)N(CC)CCN(C)C)cn12 | . | 2 | . | . | . | . | . | .
CC(C)c1[nH]nc2c1C1(CCN(Cc3ccccc3)CC1)C(C#N)=C(N)O2 | 33 | 31* | 1 | -33 | -10 | 0.68 | -1 | -5
C[C@H](CO)N1C[C@H](C)[C@H](CN(C)Cc2cccc(O)c2)OCc2ccccc2-c2c(n(C)c3ccccc23)C1=O | . | 23* | . | . | . | . | 0 | 32*
CSCCCc1cn([C@@H](CO)C(=O)NCCCCCCCCCCC(=O)N2CCNCC2)nn1 | -5 | 24* | -3 | 5 | 1 | . | -1 | -3
C=C(C)c1cccc(C(C)(C)NC(=O)N2CCCCC2CC)c1 (stereo not given) | -14 | 53* | -1 | 14 | -2 | -0.73 | -1 | 17*
O=C1C2C(c3cccc(/C=C/c4ccccc4)c3)CC=CC2C(c2ccc(C(F)(F)F)cc2)N1Cc1ccccc1 (stereo not given) | 19 | 17* | -7 | -19 | -8 | . | -1 | -5
Cc1ccc(F)cc1C(=O)N1CCCCC1c1cc(C(=O)Nc2cccc(C#N)c2)no1 (stereo not given) | . | -7 | . | . | . | . | . | .
CCOC(=O)N1CCC(N2CCCC(C(=O)c3cc(C)c(OC)c(C)c3)C2)CC1 (stereo not given) | -31 | -3 | -2 | 31 | -22 | . | . | .
Cc1cc2oc3ccc(NCCCn4ccnc4)cc3c(=O)c2cc1C | -27 | 20* | -8 | 27 | 86* | . | 1.4* | 9
CC(C)(C)OC(=O)N1CCC(NC(=O)c2nc[nH]c2C(=O)NCC(=O)OCc2ccccc2)CC1 | 16 | 21* | -5 | -16 | -2 | . | 0 | -1
COC(=O)c1cc2ccsc2n1CC(=O)Nc1cc(Cl)ccc1OC | -26 | 19* | -4 | 26 | 4 | -0.22 | -1 | -4
O=C(CCN1C(=O)/C(=C/c2ccc(Cl)cc2)SC1=S)NC1C=CS(=O)(=O)C1 (stereo not given) | -5 | 6 | -2 | 5 | 4 | . | . | .
Cc1c(/C=N/NC(=O)CNc2ccccc2)c2ccccn2c1C(=O)c1ccc(Cl)cc1 | -45 | -3 | -5 | 45 | -2 | -0.21 | . | .
Cc1nnsc1C(=O)NC1CCCc2c1cnn2-c1ccc(C(C)(C)C)cc1 (stereo not given) | -27 | 14* | -6 | 27 | 2 | . | 0 | 2
COc1ccccc1CC(NC(C)=O)C(=O)N1CCN(C(=O)c2cccs2)CC1 (stereo not given) | 9 | 4 | -1 | -9 | 8 | 0.42 | . | .
O=C(CCn1c(=S)oc2ccccc21)Nc1cccc(O)c1 | 9 | 0 | -1 | -9 | -14 | -0.89 | . | .
COc1cccc(C(=O)NCC(=O)OCC(=O)Nc2cc(OC)c([N+](=O)[O-])cc2C)c1 | 13 | 17* | 0 | -13 | -6 | 0.94 | -1 | -4
CCc1nc(SCC(=O)NCC2CCCO2)c2c(=O)n(C)c(=O)n(C)c2n1 (stereo not given) | 0 | 7 | -1 | 0 | -9 | . | . | .
Oc1c(N=NC(=S)Nc2ccccc2F)c2ccccc2n1Cc1cccc(Cl)c1 | -13 | -2 | -5 | 13 | 10 | 0.38 | . | .
COC(=O)[C@@H]1C[C@@]2(O)[C@H](O)[C@H](O)[C@H](O)C[C@H]2N1CC1CC1 | 9 | 8 | 0 | -9 | 2 | -0.37 | . | .
CCC(C)Oc1nc2c(c(=O)n(C)c(=O)n2C)n1C (stereo not given) | -18 | 17* | -2 | 18 | 4 | -0.03 | -1 | -2
COc1ccc(-c2cnc3c(NC=O)cc(-c4ccc(S(C)(=O)=O)cc4)cn23)cc1OC | . | 15* | . | . | . | . | 0 | 12
O=C(CN1C(=O)NC2(CCCC2)C1=O)NCc1ccc(F)cc1 | 14 | 2 | -2 | -14 | . | . | . | .
Cn1c(=O)[nH]c(=O)c2c1nc(N/N=C/C(Br)=C/c1ccccc1)n2CCO | 25 | -1 | 0 | -25 | 6 | 0.13 | . | .
COc1ccc(Cl)cc1CC1(C)C(=O)Nc2ccc(-c3ccccc3OC)cc21 (stereo not given) | . | 21* | . | . | . | . | 0 | 17*
SMILES | SR-BI DiI-HDL act | m5-HT2A agonist | beta cell repl | SR-BI HDL uptake | Calb FLC | Ins promoter up | OPRM1 ag | m5-HT2A ag conf
COC(=O)C1=CN(c2ccc(F)cc2)C=C(C(=O)OC)C1c1ccc(O)cc1 | -16 | -5 | 3 | 16 | 1 | . | . | .
Cc1cc(C)cc(N(CC(=O)NCc2ccco2)S(=O)(=O)c2ccccc2)c1 | . | 15* | 5 | . | -1 | . | -1 | -1
Cc1cccc(N2CCN(C(=O)c3cccc(NC4=NC5CS(=O)(=O)CC5S4)c3)CC2)c1C (stereo not given) | 3 | -3 | 0 | -3 | 7 | . | . | .
CN1C(C(=O)NCc2cccc(C(F)(F)F)c2)CC2Cn3c(nc4cc(Cl)c(Cl)cc43)C21 (stereo not given) | 4 | 20* | -3 | -4 | 4 | 0.6 | 0 | -5
O=C(CS(=O)CC(=O)NC12CC3CC(CC(C3)C1)C2)Nc1ccc(F)cc1 (stereo not given) | 1 | -2 | -3 | -1 | -2 | . | . | .
COc1ccc(Cl)cc1Cn1c(C)c(C(=O)N(C)Cc2ccc(F)cc2)sc1=O | . | 6 | . | . | . | . | . | .
Cc1ccc(C(=O)NCC(=O)N(C)Cc2ccccc2C)s1 | . | 19* | . | . | . | . | -1 | -3
CC(C)NC(=O)C1(C)Cc2c(-c3ccc(N(C)C)cc3)ccnc2O1 (stereo not given) | . | -5 | . | . | . | . | . | .
Cc1ccccc1N1CC(C(=O)N2CCc3ccccc32)CC1=O (stereo not given) | -11 | 17* | -5 | 11 | 12 | . | -1 | -2
COc1ccc(/C=N/N=C/c2ccc(OC)cc2)cc1 | 10 | -3 | 1 | -10 | 8 | . | . | .
Cn1cc(C(F)(F)F)nc1-c1ccc(OCC(O)CNCCOc2ccc(O)c(C(N)=O)c2)cc1 (stereo not given) | -53 | 33* | -1 | 53 | 5 | -0.98 | -1 | 116*
O=C(COC(=O)CCC(=O)c1ccc(Cl)cc1)NCCc1ccccc1 | -13 | 18* | -1 | 13 | 13 | 0.08 | -1 | -4
COc1ccc(-c2cc(C(=O)NC3CCCC3)no2)cc1 | -8 | 25* | 0 | 8 | 6 | . | 0 | -4
Cc1ccc(NC(=O)CN2CCOCC2)cc1 | 2 | 14* | -4 | -2 | -4 | . | 0 | 0
